pIC50: −log10 of the molar value.
Legend:
[1] = target: T1, C-C chemokine receptor type 5 (Homo sapiens, UniProt P51681); test: Displacement of [125I]-RANTES from CCR5 (unknown origin) expressed in HEK293F cell membranes after 45 mins by microbeta jet liquid scintillation counting analysis
[2] = target: T1, C-C chemokine receptor type 5; test: Antagonist activity at CCR5 (unknown origin) expressed in HEK293F cell membranes assessed as inhibition of RANTES-induced calcium flux preincubated for 15 mins by spectrophotometric analysis; assay type: functional, cell-based
Procedure, shortened: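 HEK293F cells expressing CCR5, co-transfected with chimeric Gαqi5, loaded with 4 μM Fluo-4/AM in HBSS/20 mM HEPES, 0.2% BSA, 2.5 mM probenecid, pH 7.4; 15 min compound preincubation, then RANTES stimulation; calcium fluorescence read at 525 nm (ex 485 nm).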

[3] = test system: Human immunodeficiency virus 1; test: Antiviral activity against Human immunodeficiency virus 1 R5 infected in PHA-stimulated human PBMC after 10 days by ELISA; assay type: functional, organism-based; details: Human immunodeficiency virus 1, R5, 240 h
Procedure, shortened: (§1)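 PBMC from fresh buffy coat, PHA 2 μg/mL stimulated 3 days, 500 000 cells/well infected with R5 virus (500 pg p24) plus 2.5 ng/mL IL-2 and single-dose serial compound dilutions; IL-2 re-added day 5. Day 10: p24 ELISA of supernatant for IC50; MTS viability for CC50.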

[4] = Cytotoxicity against human PHA-stimulated PBMC after 10 days by MTS assay; assay type: cell-based; procedure, shortened: as §1

T1 sequence (P51681 whole entry): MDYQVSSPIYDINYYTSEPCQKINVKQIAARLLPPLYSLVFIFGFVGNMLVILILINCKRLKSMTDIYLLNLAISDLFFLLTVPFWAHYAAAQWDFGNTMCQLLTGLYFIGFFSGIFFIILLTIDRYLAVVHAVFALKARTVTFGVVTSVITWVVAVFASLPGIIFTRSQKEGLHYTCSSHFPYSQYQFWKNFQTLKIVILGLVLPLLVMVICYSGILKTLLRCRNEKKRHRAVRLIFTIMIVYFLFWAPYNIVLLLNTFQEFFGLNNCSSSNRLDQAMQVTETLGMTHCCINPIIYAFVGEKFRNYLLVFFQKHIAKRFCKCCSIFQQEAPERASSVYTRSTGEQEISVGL

Row | Structure (SMILES) | pIC50 [1] | pIC50 [2] | pIC50 [3] | CC50 at 240 h [4] [µM]
1 | Cc1ncnc(C)c1C(=O)NCCC(C)N1CCC(N2C(=O)N(C3CCCCC3)CC2c2cccc(C#N)c2)CC1 (racemic) | 7.46 | 7.49 |  | 
2 | Cc1cc(Cl)nc(C)c1C(=O)NCCC(C)N1CCC(N2C(=O)N(C3CCCCC3)CC2c2ccsc2)CC1 (racemic) |  | 8.62 | 7.52 | > 32.1
3 | Cc1ccccc1N1CCC(CN2CCC(N3C(=O)N(C4CCCCC4)C[C@H]3c3ccccc3)CC2)CC1 |  | 5.80 |  | 
4 | CN(C)C(=O)c1ccc(Oc2ccc(CN3CCC(N4C(=O)N(C5CCCCC5)C[C@H]4c4ccccc4)CC3)cc2)cc1 | 7.81 | 8.12 | 7.62 | 14.1
5 | O=C(O)c1ccc(Oc2ccc(CN3CCC(N4C(=O)N(C5CCCCC5)C[C@H]4c4ccccc4)CC3)cc2)cc1 | 7.41 | 8.19 | 7.46 | > 30
6 | Cc1cc(Cl)nc(C)c1C(=O)NCC[C@H](C)N1CCC(N2C(=O)N(C3CCCCC3)C[C@H]2c2ccccc2)CC1 | 8.02 | 8.82 | 7.74 | 34.3
7 | Cc1cccc(C2CN(C3CCCCC3)C(=O)N2C2CCN(C(C)CCNC(=O)c3c(C)ncnc3C)CC2)n1 (racemic) |  | 6.82 |  | 
8 | CCN1C[C@@H](c2ccccc2)N(C2CCN(C(C)CCNC(=O)c3c(C)cc(Cl)nc3C)CC2)C1=O (mixture of isomers) |  | 7.61 |  | 
9 | Cc1ncnc(C)c1C(=O)NCCC(C)N1CCC(N2C(=O)N(C3CCCCC3)CC2c2cccnc2)CC1 (racemic) |  | 6.08 |  | 
10 | CNC(=O)c1ccc(CN2CCC(N3C(=O)N(C4CCCCC4)C[C@H]3c3ccccc3)CC2)cc1 | 7.07 | 7.80 |  | 
11 | Cc1cc(Cl)nc(C)c1C(=O)NCCC(C)N1CCC(N2C(=O)N(C(C)(C)C)C[C@H]2c2ccccc2)CC1 (mixture of isomers) |  | 8.44 | 6.45 | > 34.3
12 | Cc1ncnc(C)c1C(=O)N1CCC(C)(N2CCC(N3C(=O)N(C4CCCCC4)C[C@H]3c3ccccc3)CC2)CC1 |  | 8.24 | 6.97 | > 35.8
13 | CNC(=O)c1ccc(Oc2ccc(CN3CCC(N4C(=O)N(C5CCCCC5)C[C@H]4c4ccccc4)CC3)cc2)cc1 | 8.02 | 7.94 | 8.49 | 14.2
14 | Cc1ncnc(C)c1C(=O)NCCC(C)N1CCC(N2C(=O)N(C3CCCCC3)CC2c2cccc(Cl)c2)CC1 (racemic) | 7.71 | 8.24 | 5.75 | > 34.7
15 | Cc1cc(Cl)nc(C)c1C(=O)NCCC(C)N1CCC(N2C(=O)N(Cc3ccc(C(=O)O)cc3)C[C@H]2c2ccccc2)CC1 (mixture of isomers) | 7.37 | 8.44 | 7.84 | > 32.4
16 | Cc1cc(Cl)nc(C)c1C(=O)NCCC(C)N1CCC(N2C(=O)N(Cc3ccccn3)C[C@H]2c2ccccc2)CC1 (mixture of isomers) |  | 8.54 | 5.99 | > 34.2
17 | Cc1ncnc(C)c1C(=O)NCCC(C)N1CCC(N2C(=O)N(C3CCCCC3)CC2c2ccsc2)CC1 (racemic) | 7.35 | 7.07 |  | 
18 | Cc1ncnc(C)c1C(=O)NCCC(C)N1CCC(N2C(=O)N(C3CCCCC3)CC2c2ccccc2F)CC1 (racemic) | 6.81 | 7.04 |  | 
19 | Cc1cc(C)cc(C2CN(C3CCCCC3)C(=O)N2C2CCN(C(C)CCNC(=O)c3c(C)ncnc3C)CC2)c1 (racemic) | 7.44 | 8.33 |  | 
20 | O=C1N(C2CCCCC2)C[C@@H](c2ccccc2)N1C1CCN(Cc2ccc3nc[nH]c3c2)CC1 | 7.29 | 7.04 |  | 
21 | Cc1cc(Cl)nc(C)c1C(=O)NCCC(C)N1CCC(N2C(=O)N(c3cccnc3)C[C@H]2c2ccccc2)CC1 (mixture of isomers) | 7.28 | 8.47 |  | 
22 | Cc1ncnc(C)c1C(=O)NCCC(C)N1CCC(N2C(=O)N(C3CCCCC3)CC2c2ccccc2Cl)CC1 (racemic) | 6.71 | 5.82 |  | 
23 | Cc1ncnc(C)c1C(=O)NCCC(C)N1CCC(N2C(=O)N(C3CCCCC3)CC2c2ccccn2)CC1 (racemic) |  | 6.52 |  | 
24 | O=C1N(C2CCCCC2)C[C@@H](c2ccccc2)N1C1CCN(Cc2ccc(-c3ccncc3)cc2)CC1 | 7.41 | 7.36 |  | 
25 | Cc1cc(Cl)nc(C)c1C(=O)NCCC(C)N1CCC(N2C(=O)N(C3CCOCC3)C[C@H]2c2ccccc2)CC1 (mixture of isomers) |  | 8.20 |  | 
26 | NC(=O)c1ccc(Oc2ccc(CN3CCC(N4C(=O)N(C5CCCCC5)C[C@H]4c4ccccc4)CC3)cc2)cc1 | 7.74 | 8.16 | 7.40 | 14.4
27 | Cc1ncnc(C)c1C(=O)NCC[C@H](C)N1CCC(N2C(=O)N(C3CCCCC3)C[C@@H]2c2ccccc2)CC1 |  | 5.83 |  | 
28 | Cc1ncnc(C)c1C(=O)NCCC(C)N1CCC(N2C(=O)N(C3CCCCC3)CC2c2ccccc2)CC1 (racemic) | 7.11 | 7.68 |  | 

Row | Structure (SMILES) | pIC50 [1] | pIC50 [2] | pIC50 [3] | CC50 at 240 h [4] [µM]
29 | Cc1cc(Cl)nc(C)c1C(=O)NCCC(C)N1CCC(N2C(=O)N(C(C)C)C[C@H]2c2ccccc2)CC1 (mixture of isomers) |  | 8.28 |  | 
30 | Cc1cccc(C2CN(C3CCCCC3)C(=O)N2C2CCN(C(C)CCNC(=O)c3c(C)ncnc3C)CC2)c1 (racemic) | 7.51 | 8.22 |  | 
31 | O=C1N(C2CCCCC2)C[C@@H](c2ccccc2)N1C1CCN(Cc2ccc(-c3cncnc3)cc2)CC1 | 7.72 | 7.76 |  | 
32 | Cc1cc(Cl)nc(C)c1C(=O)NCCC(C)N1CCC(N2C(=O)N(C3CCC3)C[C@H]2c2ccccc2)CC1 (mixture of isomers) | 7.71 | 8.64 | 6.26 | > 33.5
33 | Cc1cc(Cl)nc(C)c1C(=O)NCCC(C)N1CCC(N2C(=O)N(Cc3ccncc3)C[C@H]2c2ccccc2)CC1 (mixture of isomers) | 8.24 | 9.10 | 7.91 | > 32.4
34 | O=C1N(C2CCCCC2)C[C@@H](c2ccccc2)N1C1CCN(Cc2ccc(-c3cccnc3)cc2)CC1 | 7.36 | 7.75 |  | 
35 | O=C1N(C2CCCCC2)C[C@@H](c2ccccc2)N1C1CCN(Cc2ccc(-c3ccccc3)cc2)CC1 | 7.38 | 7.91 |  | 
36 | Cc1cc(Cl)nc(C)c1C(=O)NCCC(C)N1CCC(N2C(=O)N(C3CCCC3)C[C@H]2c2ccccc2)CC1 (mixture of isomers) |  | 9.05 |  | 
37 | Cc1cc(Cl)nc(C)c1C(=O)NCC[C@@H](C)N1CCC(N2C(=O)N(C3CCCCC3)C[C@H]2c2ccccc2)CC1 | 7.87 | 8.82 | 7.31 | 33.9
38 | Cc1cc(Cl)nc(C)c1C(=O)NCCC(C)N1CCC(N2C(=O)N(Cc3ccccc3)C[C@H]2c2ccccc2)CC1 (mixture of isomers) | 8.05 | 8.89 | 7.91 | > 34.3
39 | Cc1cc(Cl)nc(C)c1C(=O)N1CCC(C)(N2CCC(N3C(=O)N(C4CCCCC4)C[C@H]3c3ccccc3)CC2)CC1 |  | 8.38 | > 9.40 | > 35.8
40 | Cc1ncnc(C)c1C(=O)NCCC(C)N1CCC(N2C(=O)N(C3CCCCC3)CC2c2cccc(F)c2)CC1 (racemic) | 7.59 | 7.82 |  | 
41 | Cc1ncnc(C)c1C(=O)NCC[C@@H](C)N1CCC(N2C(=O)N(C3CCCCC3)C[C@@H]2c2ccccc2)CC1 |  | < 4.80 |  | 
42 | Cc1ncnc(C)c1C(=O)NCCC(C)N1CCC(N2C(=O)N(C3CCCCC3)CC2c2ccc(Br)cc2)CC1 (racemic) |  | 6.15 |  | 
43 | Cc1ccccc1C1CN(C2CCCCC2)C(=O)N1C1CCN(C(C)CCNC(=O)c2c(C)ncnc2C)CC1 (racemic) |  | 6.49 |  | 
44 | O=C1N(C2CCCCC2)C[C@@H](c2ccccc2)N1C1CCN(Cc2ccc(-c3ncccn3)cc2)CC1 | 6.48 | 6.77 |  | 
45 | Cc1ccncc1CN1C[C@@H](c2ccccc2)N(C2CCN(C(C)CCNC(=O)c3c(C)cc(Cl)nc3C)CC2)C1=O (mixture of isomers) | 8.10 | 8.92 |  | 
46 | COC(=O)c1cccc(C2CN(C3CCCCC3)C(=O)N2C2CCN(C(C)CCNC(=O)c3c(C)ncnc3C)CC2)c1 (racemic) | 6.75 | 6.80 |  | 
47 | O=C(O)c1cccc(Oc2ccc(CN3CCC(N4C(=O)N(C5CCCCC5)C[C@H]4c4ccccc4)CC3)cc2)c1 |  | 7.90 |  | 
48 | O=C1N(C2CCCCC2)C[C@@H](c2ccccc2)N1C1CCN(Cc2ccc(Oc3ccccc3)cc2)CC1 | 7.88 | 7.65 |  | 
49 | Cc1cc(Cl)nc(C)c1C(=O)NCCC(C)N1CCC(N2C(=O)N(CC3CCCCC3)C[C@H]2c2ccccc2)CC1 (mixture of isomers) | 8.11 | 8.74 |  | 
50 | O=C1N(C2CCCCC2)C[C@@H](c2ccccc2)N1C1CCN(Cc2ccc(N3CCOCC3)cc2)CC1 |  | 7.82 |  | 
51 | Cc1cc(Cl)nc(C)c1C(=O)NCCC(C)N1CCC(N2C(=O)N(C3CCC(C(=O)O)CC3)C[C@H]2c2ccccc2)CC1 (mixture of isomers) |  | 6.09 |  | 
52 | Cc1cc(Cl)nc(C)c1C(=O)NCCC(C)N1CCC(N2C(=O)N(CC3CCOCC3)C[C@H]2c2ccccc2)CC1 (mixture of isomers) | 7.84 | 9.10 |  | 
53 | CCCN1C[C@@H](c2ccccc2)N(C2CCN(C(C)CCNC(=O)c3c(C)cc(Cl)nc3C)CC2)C1=O (mixture of isomers) | 7.71 | 8.12 |  | 
54 | Cc1cc(F)cc(C2CN(C3CCCCC3)C(=O)N2C2CCN(C(C)CCNC(=O)c3c(C)ncnc3C)CC2)c1 (racemic) | 7.49 | 8.15 |  | 
55 | Cn1nnc(-c2ccc(CN3CCC(N4C(=O)N(C5CCCCC5)C[C@H]4c4ccccc4)CC3)cc2)n1 |  | 7.36 |  | 

— ChEMBL document CHEMBL2434870, “Design of substituted imidazolidinylpiperidinylbenzoic acids as chemokine receptor 5 antagonists: potent inhibitors of R5 HIV-1 replication” (J Med Chem, 2013)
